From ChEMBL document CHEMBL2203013, “Strategy for Imidazotetrazine Prodrugs with Anticancer Activity Independent of MGMT and MMR” (ACS Med Chem Lett, 2012)
The source made the active and inactive calls. The calls are words filed in the database; no cut-off is given here.

Columns and labels:
[1] = test system: HT-29; test: Cytotoxicity against human HT-29 cells after 5 days by MTT assay; assay type: functional, cell-based; conditions: for IC50: HT-29, 120 h
[2] = Prodrug conversion in citrate-phosphate buffer at pH 4 assessed as half life of compound; assay type: physicochemical
In short: (§1)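 Hydrolysis in citrate-phosphate buffers at 37 °C, followed by UV absorbance at 330 nm (loss of imidazotetrazine). k′ is a pseudo-first-order rate constant (×10–5 s–1), mean ± SD of three independent determinations; t1/2 given in hours.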

[3] = test system: U-251; test: Cytotoxicity against human U251 cells after 5 days by MTT assay; assay type: functional, cell-based; conditions: for IC50: U-251, 120 h
[4] = test system: A2780; test: Cytotoxicity against human A2780 cells after 5 days by MTT assay; assay type: functional, cell-based
[5] = test system: A549; test: Cytotoxicity against human A549 cells after 5 days by MTT assay; assay type: functional, cell-based; conditions: for IC50: A549, 120 h
[6] = test system: PANC-1; test: Cytotoxicity against human PANC1 cells after 5 days by MTT assay; assay type: functional, cell-based; conditions: for IC50: PANC-1, 120 h
[7] = (§2) Cytotoxicity against MMR-deficient human A2780/CP70 cells after 5 days by MTT assay in presence of 10 uM MGMT inactivator Patrin2; assay type: functional, cell-based; conditions: A2780/CP70, 120 h
[8] = Prodrug conversion in citrate-phosphate buffer at pH 7.4 assessed as pseudo-first-order rate constant; assay type: physicochemical; in short: as §1
[9] = Prodrug conversion in citrate-phosphate buffer at pH 8 assessed as half life of compound; assay type: physicochemical; in short: as §1
[10] = test system: A2780/CP70; test: Cytotoxicity against MMR-deficient human A2780/CP70 cells after 5 days by MTT assay; assay type: functional, cell-based
[11] = test system: HCT-116; test: Cytotoxicity against human HCT116 cells after 5 days by MTT assay; assay type: functional, cell-based; conditions: for IC50: HCT-116, 120 h
[12] = Prodrug conversion in citrate-phosphate buffer at pH 4 assessed as pseudo-first-order rate constant; assay type: physicochemical; in short: as §1
[13] = test system: DLD-1; test: Cytotoxicity against human DLD1 cells after 5 days by MTT assay; assay type: functional, cell-based; conditions: for IC50: DLD-1, 120 h
[14] = Prodrug conversion in citrate-phosphate buffer at pH 7.4 assessed as half life of compound; assay type: physicochemical; in short: as §1
[15] = Prodrug conversion in citrate-phosphate buffer at pH 8 assessed as pseudo-first-order rate constant; assay type: physicochemical; in short: as §1
[16] = test system: A2780; test: Cytotoxicity against human A2780 cells after 5 days by MTT assay in presence of 10 uM MGMT inactivator Patrin2; assay type: functional, cell-based
[17] = test system: A2780; test: Ratio of IC50 for human A2780 cells to IC50 for MMR-deficient human A2780/CP70 cells in presence of 10 uM MGMT inactivator Patrin2; assay type: functional
[18] = test system: A2780/CP70; test: as §2; assay type: functional, cell-based
[19] = test system: Nucleic Acid; test: Induction of Escherichia coli pBR322 DNA alkylation assessed as formation of covalent DNA adducts after 2 hrs by Taq polymerase DNA stop assay; assay type: nucleic-acid assay
[20] = test system: Nucleic Acid; test: Binding affinity to Escherichia coli pBR322 DNA assessed as guanine-N7 alkylation on GC-rich region after 2 hrs by piperidine cleavage assay; assay type: nucleic-acid assay

t1/2 [2] [h] | Drug metabolism [8] [×10⁻⁵ /s] | t1/2 [9] [h] | Drug metabolism [12] [×10⁻⁵ /s] | t1/2 [14] [h] | Drug metabolism [15] [×10⁻⁵ /s] | Activity [19] | Activity [20] | SMILES | IC50 [1] [nM] | IC50 [3] [nM] | Activity [4] | IC50 [5] [nM] | IC50 [6] [nM] | Activity [10] | IC50 [11] [nM] | IC50 [13] [nM] | Ratio IC50 [17] | Activity [18] | Activity [16] | Activity [1] | other results
253 | 14 | 0.42 | 0.1 | 1.38 | 46.2 |  |  | Cn1nnc2c(C(N)=O)ncn2c1=O [TEMOZOLOMIDE] | > 250000 | > 250000 | Active | > 250000 | > 250000 | Active | > 250000 | > 250000 | >27 |  |  |  | IC50 [7]: > 250000 nM; IC50 ([16]; A2780, 120 h): > 250000 nM
 |  |  |  |  |  |  |  | NC(=O)c1ncn2c(=O)n(CCCl)nnc12 |  |  | Active |  |  | Active |  |  |  | Active | Active |  | 
41.5 | 15.2 | 0.39 | 0.5 | 1.27 | 49.5 | Active | Active | Cc1ccc(N(C)CCn2nnc3c(C(N)=O)ncn3c2=O)cc1 |  |  | Active |  |  | Active |  |  | 2.8 | Active | Active | Active | Activity [3]: Active; Activity [5]: Active; Activity [6]: Active; Activity [11]: Active; Activity [13]: Active
48.5 | 14.4 | 0.43 | 0.4 | 1.33 | 45.1 | Active | Active | Cc1ccc(N(CCn2nnc3c(C(N)=O)ncn3c2=O)CCn2nnc3c(C(N)=O)ncn3c2=O)cc1 |  |  | Active |  |  | Active |  |  | 5.8 | Active | Active | Active | Activity [3]: Active; Activity [5]: Active; Activity [6]: Active; Activity [11]: Active; Activity [13]: Active

SMILES | t1/2 [2] [h] | Drug metabolism [8] [×10⁻⁵ /s] | t1/2 [9] [h] | Drug metabolism [12] [×10⁻⁵ /s] | t1/2 [14] [h] | Drug metabolism [15] [×10⁻⁵ /s] | Activity [19] | Activity [20] | IC50 [1] [nM] | IC50 [3] [nM] | Activity [4] | IC50 [5] [nM] | IC50 [6] [nM] | Activity [10] | IC50 [11] [nM] | IC50 [13] [nM] | Ratio IC50 [17] | Activity [18] | Activity [16] | Activity [1] | other results
N[C@@H](Cc1ccc(N(CCCl)CCCl)cc1)C(=O)O [MELPHALAN] |  |  |  |  |  |  | Active | Active | 3000 | 3000 | Active | 3000 | 3000 | Active | 3000 | 3000 |  | Active | Active |  | 
